Two compounds from ChEMBL document CHEMBL4118073, “Evaluation of the antidepressant therapeutic potential of isocyanine and pseudoisocyanine analogues of the organic cation decynium-22” (Eur J Med Chem, 2017) can be followed below.

In general, IC50 refers to the point on the concentration scale where inhibition reaches its midpoint. Low readings indicate greater potency in that assay, high ones weaker potency in that assay.

The target of the first data set is T1, alpha1 adrenoceptor (Mus musculus, UniProt P97714+P97717+P97718).
T1 sequence (P97714 whole entry): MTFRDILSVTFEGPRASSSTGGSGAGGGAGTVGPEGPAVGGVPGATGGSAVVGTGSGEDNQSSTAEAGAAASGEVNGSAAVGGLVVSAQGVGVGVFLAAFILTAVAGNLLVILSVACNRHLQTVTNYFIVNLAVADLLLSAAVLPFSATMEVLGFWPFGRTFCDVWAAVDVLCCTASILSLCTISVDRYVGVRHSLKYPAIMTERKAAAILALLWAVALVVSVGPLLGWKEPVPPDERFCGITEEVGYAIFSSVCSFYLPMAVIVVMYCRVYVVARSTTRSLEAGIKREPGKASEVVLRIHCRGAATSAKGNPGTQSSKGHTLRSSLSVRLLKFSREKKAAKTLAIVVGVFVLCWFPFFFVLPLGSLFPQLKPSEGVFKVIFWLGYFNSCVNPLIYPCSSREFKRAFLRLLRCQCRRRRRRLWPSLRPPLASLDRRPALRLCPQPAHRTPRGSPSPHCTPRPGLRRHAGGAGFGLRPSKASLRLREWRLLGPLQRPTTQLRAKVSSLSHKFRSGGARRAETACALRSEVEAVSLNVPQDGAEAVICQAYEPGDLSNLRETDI
T1 sequence (P97717 whole entry): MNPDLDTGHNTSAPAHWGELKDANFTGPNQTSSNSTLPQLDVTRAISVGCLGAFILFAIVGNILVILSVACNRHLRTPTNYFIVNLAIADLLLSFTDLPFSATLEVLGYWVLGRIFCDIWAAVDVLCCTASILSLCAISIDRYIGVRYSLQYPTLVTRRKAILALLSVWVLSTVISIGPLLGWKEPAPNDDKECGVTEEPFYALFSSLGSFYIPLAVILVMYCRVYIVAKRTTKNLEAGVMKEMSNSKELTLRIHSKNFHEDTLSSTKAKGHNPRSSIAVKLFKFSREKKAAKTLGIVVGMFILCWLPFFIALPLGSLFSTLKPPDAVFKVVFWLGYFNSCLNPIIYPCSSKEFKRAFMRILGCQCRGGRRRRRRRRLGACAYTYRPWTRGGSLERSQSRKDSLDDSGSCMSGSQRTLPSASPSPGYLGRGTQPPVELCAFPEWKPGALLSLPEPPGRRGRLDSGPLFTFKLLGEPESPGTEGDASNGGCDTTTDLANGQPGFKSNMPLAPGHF
T1 sequence (P97718 whole entry): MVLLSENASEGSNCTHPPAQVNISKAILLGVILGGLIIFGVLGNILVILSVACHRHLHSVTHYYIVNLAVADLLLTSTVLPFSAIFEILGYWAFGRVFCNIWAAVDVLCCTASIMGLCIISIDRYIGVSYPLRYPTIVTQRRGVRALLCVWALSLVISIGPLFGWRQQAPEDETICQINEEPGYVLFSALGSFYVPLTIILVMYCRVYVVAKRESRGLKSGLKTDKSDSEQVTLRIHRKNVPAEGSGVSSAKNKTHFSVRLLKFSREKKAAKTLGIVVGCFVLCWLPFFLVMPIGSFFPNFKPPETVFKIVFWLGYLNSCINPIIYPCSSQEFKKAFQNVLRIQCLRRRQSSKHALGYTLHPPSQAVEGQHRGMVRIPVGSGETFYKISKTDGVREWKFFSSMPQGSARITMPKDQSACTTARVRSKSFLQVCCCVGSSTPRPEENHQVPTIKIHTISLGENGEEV
In words: Displacement of [3H]prazosin from alpha1 adrenoceptor in C57BL/6 mouse hippocampal homogenates assessed as remaining receptor bound [3H]prazosin levels at 0.1 uM after 40 mins by liquid scintillation counting method relative to control. Particulars: probe [3H]prazosin, read-out: Activity. Put shortly: (§1)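 Mouse hippocampal homogenate incubated with 1.5 nM [³H]prazosin and competing ligand across a concentration series. Bound radioligand was expressed as displacement relative to control. IC₅₀ was obtained from non-linear regression fitting of concentration-effect curves, and curve fits were compared with tamsulosin.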
Turning to `CC(C)[n+]1ccc(/C=C2/C=Cc3ccccc3N2C)c2ccccc21.O=C([O-])C(F)(F)F`, the activity at 40 min, 0.1 µM is 89.7%.
As for `CCN1/C(=C/c2ccc3ccccc3[n+]2CC)C=Cc2ccccc21.[I-]`, the activity at 40 min, 0.1 µM was found to be 44.6%.

The target of another data set is T2, Alpha-1 adrenergic receptor (Mus musculus, UniProt P97714+P97717+P97718).
T2 sequence (P97714 whole entry): T1 sequence (P97714 whole entry)
T2 sequence (P97717 whole entry): T1 sequence (P97717 whole entry)
T2 sequence (P97718 whole entry): T1 sequence (P97718 whole entry)
In words: Displacement of [3H]prazosin from alpha1 adrenoceptor in C57BL/6 mouse hippocampal homogenates after 40 mins by liquid scintillation counting method.
Details: not given
An outline of the steps:
as §1
For orientation: Loss of bound radioactivity is the signal in a displacement assay; it reports binding, not function.
On to `CC(C)[n+]1ccc(/C=C2/C=Cc3ccccc3N2C)c2ccccc21.O=C([O-])C(F)(F)F`, for which the concentration for half-maximal inhibition (IC50) is reported as 1066 nM.
For the compound `CCN1/C(=C/c2ccc3ccccc3[n+]2CC)C=Cc2ccccc21.[I-]`, the IC50 was found to be 60 nM.

The target in another data set is T1, alpha1 adrenoceptor. Briefly: Displacement of [3H]prazosin from alpha1 adrenoceptor in C57BL/6 mouse hippocampal homogenates assessed as remaining receptor bound [3H]prazosin levels at 30 uM after 40 mins by liquid scintillation counting method relative to control. Particulars: probe [3H]prazosin, read-out: Activity. An outline of the steps: as §1
For the compound `CCN1/C(=C/c2ccc3ccccc3[n+]2CC)C=Cc2ccccc21.[I-]`, the activity at 40 min, 30 µM is -5%.

Another data set has as its target T1, alpha1 adrenoceptor. Briefly: Displacement of [3H]prazosin from alpha1 adrenoceptor in C57BL/6 mouse hippocampal homogenates assessed as remaining receptor bound [3H]prazosin levels at 10 uM after 40 mins by liquid scintillation counting method relative to control. Particulars: probe [3H]prazosin, read-out: Activity. An outline of the steps: as §1
With `CC(C)[n+]1ccc(/C=C2/C=Cc3ccccc3N2C)c2ccccc21.O=C([O-])C(F)(F)F`, the activity at 40 min, 10 µM came out at 6.7%.
Still for that read-out and setting: as for `CCN1/C(=C/c2ccc3ccccc3[n+]2CC)C=Cc2ccccc21.[I-]`, the figure is 12.6%.

The subject of another data set is Mus musculus. In words: Anti-depressant-like activity in mouse assessed as time spent immobile at 0.1 mg/kg, ip administered 60 mins prior to testing measured for 6 mins by tail suspension test (reference value: 186.9 +/- 13.2 secs). Format: functional.
Details: not given
Take `CC(C)[n+]1ccc(/C=C2/C=Cc3ccccc3N2C)c2ccccc21.O=C([O-])C(F)(F)F`: the Time amounted to 198.3 s.

For a further data set, the target named is T1, alpha1 adrenoceptor. Briefly: Displacement of [3H]prazosin from alpha1 adrenoceptor in C57BL/6 mouse hippocampal homogenates assessed as remaining receptor bound [3H]prazosin levels at 0.0001 uM after 40 mins by liquid scintillation counting method relative to control. Particulars: probe [3H]prazosin, read-out: Activity. An outline of the steps:
as §1
`CC(C)[n+]1ccc(/C=C2/C=Cc3ccccc3N2C)c2ccccc21.O=C([O-])C(F)(F)F`: the activity at 40 min, 0.0001 µM is 100%.
In the case of `CCN1/C(=C/c2ccc3ccccc3[n+]2CC)C=Cc2ccccc21.[I-]`, the activity at 40 min, 0.0001 µM turned out to be 100%.

In another data set the test system is Mus musculus. Briefly: Anti-depressant-like activity in mouse assessed as time spent immobile at 1 mg/kg, ip administered 60 mins prior to testing measured for 6 mins by tail suspension test (reference value: 186.9 +/- 13.2 secs). Format: functional.
Details: not given
In the case of `CC(C)[n+]1ccc(/C=C2/C=Cc3ccccc3N2C)c2ccccc21.O=C([O-])C(F)(F)F`, the Time stood at 152.8 s.
As for `CCN1/C(=C/c2ccc3ccccc3[n+]2CC)C=Cc2ccccc21.[I-]`, the Time is 185.8 s.

The target in another data set is T1, alpha1 adrenoceptor. Briefly: Displacement of [3H]prazosin from alpha1 adrenoceptor in C57BL/6 mouse hippocampal homogenates assessed as remaining receptor bound [3H]prazosin levels at 0.01 uM after 40 mins by liquid scintillation counting method relative to control. Particulars: probe [3H]prazosin, read-out: Activity. An outline of the steps:
as §1
Take `CC(C)[n+]1ccc(/C=C2/C=Cc3ccccc3N2C)c2ccccc21.O=C([O-])C(F)(F)F`: the activity at 40 min, 0.01 µM worked out at 97.3%.
Consider `CCN1/C(=C/c2ccc3ccccc3[n+]2CC)C=Cc2ccccc21.[I-]`, for which the activity at 40 min, 0.01 µM is 81.2%.

A further data set has as its target T1, alpha1 adrenoceptor. Briefly: Displacement of [3H]prazosin from alpha1 adrenoceptor in C57BL/6 mouse hippocampal homogenates assessed as remaining receptor bound [3H]prazosin levels at 0.003 uM after 40 mins by liquid scintillation counting method relative to control. Particulars: probe [3H]prazosin, read-out: Activity. An outline of the steps:
as §1
For the compound `CCN1/C(=C/c2ccc3ccccc3[n+]2CC)C=Cc2ccccc21.[I-]`, the activity at 40 min, 0.003 µM was determined as 84%.

In the next data set the target is T1, alpha1 adrenoceptor. Briefly: Displacement of [3H]prazosin from alpha1 adrenoceptor in C57BL/6 mouse hippocampal homogenates assessed as remaining receptor bound [3H]prazosin levels at 1 uM after 40 mins by liquid scintillation counting method relative to control. Particulars: probe [3H]prazosin, read-out: Activity. An outline of the steps: as §1
Consider `CC(C)[n+]1ccc(/C=C2/C=Cc3ccccc3N2C)c2ccccc21.O=C([O-])C(F)(F)F`, for which the activity at 40 min, 1 µM was 52.3%.
As for `CCN1/C(=C/c2ccc3ccccc3[n+]2CC)C=Cc2ccccc21.[I-]`, the activity at 40 min, 1 µM was 16.6%.

A further data set has as its system Mus musculus. Briefly: Anti-depressant-like activity in mouse assessed as time spent immobile at 3.2 mg/kg, ip administered 60 mins prior to testing measured for 6 mins by tail suspension test (reference value: 186.9 +/- 13.2 secs). Format: functional.
Details: not given
Consider `CC(C)[n+]1ccc(/C=C2/C=Cc3ccccc3N2C)c2ccccc21.O=C([O-])C(F)(F)F`, for which the Time is given as 170.3 s.
For `CCN1/C(=C/c2ccc3ccccc3[n+]2CC)C=Cc2ccccc21.[I-]`, the Time worked out at 149.3 s.

A further data set relates to Mus musculus. In words: Toxicity in mouse assessed as suppression of locomotion at 10 mg/kg, ip measured for 5 mins. Format: organism-based. Particulars: in vivo.
In the case of `CC(C)[n+]1ccc(/C=C2/C=Cc3ccccc3N2C)c2ccccc21.O=C([O-])C(F)(F)F`, the Activity result was “Toxic”.

A further data set deals with Mus musculus. Briefly: Toxicity in mouse assessed as suppression of locomotion at 1 mg/kg, ip measured for 5 mins. Particulars: in vivo. Format: organism-based.
In the case of `CC(C)[n+]1ccc(/C=C2/C=Cc3ccccc3N2C)c2ccccc21.O=C([O-])C(F)(F)F`, the Activity entry is “Non-Toxic”.
Still for that read-out and setting: the same measure for `CCN1/C(=C/c2ccc3ccccc3[n+]2CC)C=Cc2ccccc21.[I-]`: “Toxic”.

Another data set has as its target T1, alpha1 adrenoceptor. Briefly: Displacement of [3H]prazosin from alpha1 adrenoceptor in C57BL/6 mouse hippocampal homogenates assessed as remaining receptor bound [3H]prazosin levels at 0.001 uM after 40 mins by liquid scintillation counting method relative to control. Particulars: probe [3H]prazosin, read-out: Activity. Put shortly: as §1
Turning to `CC(C)[n+]1ccc(/C=C2/C=Cc3ccccc3N2C)c2ccccc21.O=C([O-])C(F)(F)F`, the activity at 40 min, 0.001 µM worked out at 100%.
In the case of `CCN1/C(=C/c2ccc3ccccc3[n+]2CC)C=Cc2ccccc21.[I-]`, the activity at 40 min, 0.001 µM worked out at 92.8%.

A further data set addresses T1, alpha1 adrenoceptor. Briefly: Displacement of [3H]prazosin from alpha1 adrenoceptor in C57BL/6 mouse hippocampal homogenates assessed as remaining receptor bound [3H]prazosin levels at 100 uM after 40 mins by liquid scintillation counting method relative to control. Particulars: probe [3H]prazosin, read-out: Activity. An outline of the steps:
as §1
As for `CC(C)[n+]1ccc(/C=C2/C=Cc3ccccc3N2C)c2ccccc21.O=C([O-])C(F)(F)F`, the activity at 40 min, 100 µM stood at 3.3%.
With `CCN1/C(=C/c2ccc3ccccc3[n+]2CC)C=Cc2ccccc21.[I-]`, the activity at 40 min, 100 µM came to 13.3%.

Another data set deals with Mus musculus. In words: Toxicity in mouse assessed as suppression of locomotion at 0.1 mg/kg, ip measured for 5 mins. Particulars: in vivo. Format: organism-based.
As to `CC(C)[n+]1ccc(/C=C2/C=Cc3ccccc3N2C)c2ccccc21.O=C([O-])C(F)(F)F`, the Activity entry was “Non-Toxic”.
For the compound `CCN1/C(=C/c2ccc3ccccc3[n+]2CC)C=Cc2ccccc21.[I-]`, the Activity entry was “Non-Toxic”.

The next data set addresses T1, alpha1 adrenoceptor. In words: Displacement of [3H]prazosin from alpha1 adrenoceptor in C57BL/6 mouse hippocampal homogenates assessed as remaining receptor bound [3H]prazosin levels at 0.3 uM after 40 mins by liquid scintillation counting method relative to control. Particulars: probe [3H]prazosin, read-out: Activity. An outline of the steps:
as §1
For `CCN1/C(=C/c2ccc3ccccc3[n+]2CC)C=Cc2ccccc21.[I-]`, the activity at 40 min, 0.3 µM is 8%.
